Measurements collected from several papers.
Compare with care: the assays were run in different laboratories.
Matrix: plasma

Compound | test | test system | setting | measurement | value
CCOC(=O)[C@@]12C[C@@H]1[C@@H](n1ccc3c(NC)nc(C#Cc4ccc(Cl)s4)nc31)[C@H](O)[C@@H]2O | – | male Sprague-Dawley rat | oral, 3 mg/kg | MRT(0-t) | 2.44 h
C#Cc1cccc(Nc2ncnc3cc(OCCOC)c(OCCOC)cc23)c1 | – | male Sprague-Dawley rat | oral, 12 mg/kg, single dose | MRT(0-inf) | 5.1 h
CNCc1cc(-c2ccccc2F)n(S(=O)(=O)c2cccnc2)c1 | – | Sprague-Dawley rat | oral, 10 mg/kg | MRT(0-inf) | 2.47 h
N#Cc1ccc(Nc2nc(N)cc(Oc3c(F)cc(-c4ccc(C#N)cc4)cc3F)n2)cc1 | – | Sprague-Dawley rat | intravenous, 1 mg/kg | MRT(0-inf) | 1.56 h
COc1nc(-c2cc(C)c(N[C@@H](C)c3cc(F)cc(F)c3)nn2)ccc1-n1cnc(C)c1 | – | male Sprague-Dawley rat | intravenous, 1 mg/kg, single dose | MRT(0-t) | 3.28 h
O=C(O)/C=C/c1ccc(O)c(O)c1 | HPLC | Wistar rat | oral | MRT | 0.69 h
Oc1c(Br)cc(Cl)c2cccnc12 | – | Sprague-Dawley rat | intravenous, 2 mg/kg | MRT | 12.5 h
CCc1cc(OC)c2nccc(N3CCc4c(cc(Cn5ccnc5)cc4-c4cn(C)nc4C(F)(F)F)C3=O)c2c1 | – | male Sprague-Dawley rat | intravenous, 3 mg/kg | MRT(0-inf) | 1 h
CCc1nc(C(N)=O)c(Nc2ccc(N3CCC(N4CCN(C)CC4)CC3)c(OC)c2)nc1NC1CCOCC1 | – | male Sprague-Dawley rat | oral, 10 mg/kg | MRT(0-t) | 19.5 h
O=C(Nc1cc(F)c(F)c(F)c1)c1ccc(F)c(S(=O)(=O)NCc2cccc(B(O)O)c2)c1 | – | male Sprague-Dawley rat | intravenous, 2 mg/kg | MRT(0-t) | 0.73 h
CCc1cc(C(=O)NC)c2nccc(N3CCc4c(cc(Cn5ccnc5)cc4-c4cn(C)nc4C(F)(F)F)C3=O)c2c1 | – | male Sprague-Dawley rat | oral, 100 mg/kg | MRT(0-inf) | 10.6 h
Cc1nc(Nc2ncc(C(=O)Nc3c(C)cccc3Cl)s2)cc(N2CCN(CCO)CC2)n1 | – | female Sprague-Dawley rat | intravenous, 5 mg/kg | MRT | 3.78 h
